Among the data in ChEMBL document CHEMBL1156012, “Structure-activity relationship and improved hydrolytic stability of pyrazole derivatives that are allosteric inhibitors of West Nile Virus NS2B-NS3 proteinase” (Bioorg Med Chem Lett, 2009) are IC50 and t1/2 values, retold here.

Each structure is given as a SMILES string. Where only a bound is given, the exact number is not on record here.

The target in one series is Genome polyprotein (West Nile virus, UniProt P06935). The series is described as follows: Inhibition of WNV NS2B-NS3 protease by fluorescence assay. In a few lines:
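Recombinant WNV NS2B-NS3 proteinase (10 nM, active-site titrated against aprotinin) preincubated 60 min at 18 °C with increasing inhibitor concentrations in 10 mM Tris-HCl pH 8.0, 20% glycerol, 0.005% Brij 35. Pyr-RTKR-AMC substrate at 25 μM; initial velocities read continuously at ex 360/em 465 nm. Triplicates; IC50 derived.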

Series [1] is described as follows: Aqueous stability assessed as half life at pH 8.0 buffer. The series is classed as physicochemical. The essentials: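 Compound held in pH 8 buffer; remaining amount followed over time by LC/MS to give half-life.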

Genome polyprotein, sequence (P06935 1371-1501 limits assumed): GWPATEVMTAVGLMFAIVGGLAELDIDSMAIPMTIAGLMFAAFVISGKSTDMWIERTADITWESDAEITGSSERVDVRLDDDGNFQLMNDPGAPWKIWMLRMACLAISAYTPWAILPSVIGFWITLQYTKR
Genome polyprotein, sequence (P06935 1502-2120 limits assumed): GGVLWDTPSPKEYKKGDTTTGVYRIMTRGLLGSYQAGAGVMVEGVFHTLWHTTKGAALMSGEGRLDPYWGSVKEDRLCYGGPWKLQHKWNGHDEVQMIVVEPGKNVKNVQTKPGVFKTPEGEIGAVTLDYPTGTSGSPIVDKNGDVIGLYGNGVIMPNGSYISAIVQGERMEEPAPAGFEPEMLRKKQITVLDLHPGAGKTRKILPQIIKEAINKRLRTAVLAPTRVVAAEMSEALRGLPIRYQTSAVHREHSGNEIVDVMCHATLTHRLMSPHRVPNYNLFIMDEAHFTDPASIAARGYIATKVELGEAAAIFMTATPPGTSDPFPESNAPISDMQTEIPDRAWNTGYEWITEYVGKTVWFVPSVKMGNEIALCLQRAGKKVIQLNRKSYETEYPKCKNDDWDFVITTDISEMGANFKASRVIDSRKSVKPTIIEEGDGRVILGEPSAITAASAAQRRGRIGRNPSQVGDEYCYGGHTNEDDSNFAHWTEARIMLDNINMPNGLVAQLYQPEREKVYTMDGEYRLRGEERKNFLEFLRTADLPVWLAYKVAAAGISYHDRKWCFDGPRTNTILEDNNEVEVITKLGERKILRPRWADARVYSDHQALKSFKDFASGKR

Broadly, the IC50 is the concentration that gives 50% inhibition. On Genome polyprotein, `COc1ccc(S(=O)(=O)n2nc(OC(=O)c3ccc(F)cc3F)cc2N)cc1` registered an IC50 of 1.96 µM. Further, the t1/2 in series [1] was determined as 7.5 h.
Turning to `COc1ccc(S(=O)(=O)n2nc(OC(=O)c3c(F)c(F)c(C)c(F)c3F)cc2N)cc1`, the IC50 against Genome polyprotein is 10.7 µM.
At Genome polyprotein, `COc1ccc(S(=O)(=O)n2nc(OC(=O)c3sccc3Cl)cc2N)cc1` displayed an IC50 of 1.22 µM.
The compound `COc1ccc(Cn2nc(C)cc2CC(=O)c2c(F)cccc2F)cc1` came in with a concentration for half-maximal inhibition (IC50) against Genome polyprotein of 23.9 µM.
In turn, `COc1ccc(Cn2nc(C)cc2CC(=O)c2ccccc2F)cc1` returned an IC50 at Genome polyprotein of 38.8 µM.
Consider `COc1ccc(Cn2nc(C)cc2CC(O)c2ccccc2)cc1` (stereo not given), for which the IC50 on Genome polyprotein was above 100 µM.
For `COc1ccc(S(=O)(=O)n2nc(OC(=O)c3sccc3C)cc2N)cc1`, half-maximal inhibition against Genome polyprotein (IC50) required 5 µM.
On to `Cc1cc(OC(=O)c2c(F)ccc(C)c2F)n(Cc2ccccc2)n1`, for which the IC50 on Genome polyprotein is 9.43 µM.
On the same count and under the same terms, for `Cc1cc(OC(=O)c2c(F)cccc2F)n(Cc2ccccc2)n1` the value was 8.04 µM; for `COc1ccc(S(=O)(=O)n2nc(OC(=O)c3cc(F)ccc3F)cc2N)cc1`, 4.9 µM; for `COc1ccc(S(=O)(=O)n2nc(OC(=O)c3cccc(C(F)(F)F)c3F)cc2N)cc1`, 45.5 µM.
On Genome polyprotein, `Cc1cc(NC(=O)c2ccccc2)n(-c2ccccc2)n1` returned an IC50 of 16 µM. The t1/2 in series [1] is above 96 h.
`COc1ccc(S(=O)(=O)n2nc(OC(=O)c3ccccc3C)cc2N)cc1` returned an IC50 against Genome polyprotein of 3.55 µM.
On the same count and under the same terms, for `COc1ccc(S(=O)(=O)n2nc(OC(=O)c3ccccc3[N+](=O)[O-])cc2N)cc1` the value was above 100 µM; for `COc1ccc(Cn2nc(C)cc2OC(=O)c2c(F)ccc(C)c2F)cc1`, 9.26 µM.
Turning to `COc1ccc(S(=O)(=O)n2nc(OC(=O)c3c(F)ccc(F)c3F)cc2N)cc1`, at Genome polyprotein, it took 0.97 µM to reach half-maximal inhibition (IC50). In addition, the t1/2 in series [1] was 1.5 h.
As for `COc1ccc(S(=O)(=O)n2nc(OC(=O)c3ccc(F)c(F)c3F)cc2N)cc1`, on Genome polyprotein, half-maximal inhibition (IC50) required 11.9 µM.
Consider `COc1ccc(Cn2nc(C)cc2/C=C/c2c(F)cccc2F)cc1`, for which half-maximal inhibition against Genome polyprotein (IC50) required 13.8 µM. Besides, in series [1], the t1/2 came to 13 h.
`COc1ccc(Cn2nc(C)cc2OC(=O)c2ccccc2)cc1` displayed an IC50 against Genome polyprotein of 4.03 µM. In addition, in series [1], the t1/2 was 15 h.
On to `COc1ccc(Cn2nc(C)cc2CC(O)c2c(F)cccc2F)cc1` (stereo not given), for which, at Genome polyprotein, the IC50 was above 100 µM.
`COc1ccc(S(=O)(=O)n2nc(OC(=O)c3c(F)cccc3F)cc2N)cc1` came in with an IC50 against Genome polyprotein of 0.31 µM. Also, the t1/2 in series [1] worked out at 1.5 h.
Regarding `COc1ccc(S(=O)(=O)n2nc(OC(=O)c3c(F)cc(F)cc3F)cc2N)cc1`, it took 1.83 µM to reach half-maximal inhibition against Genome polyprotein (IC50). The t1/2 in series [1] worked out at 4.25 h.
On Genome polyprotein, `COc1ccc(Cn2nc(C)cc2CC(=O)c2ccccc2)cc1` had an IC50 above 100 µM.
`COc1ccc(Cn2nc(C)cc2OC(=O)c2c(F)cccc2F)cc1`: the concentration for half-maximal inhibition (IC50) against Genome polyprotein is 8.71 µM. Further, the t1/2 in series [1] amounted to 1.5 h.
For `COc1ccc(S(=O)(=O)n2nc(OC(=O)c3c(Cl)cccc3Cl)cc2N)cc1`, on Genome polyprotein, the IC50 was above 100 µM. Moreover, in series [1], the t1/2 came out at 5 h.
Regarding `COc1ccc(S(=O)(=O)n2nc(OC(=O)c3cc(F)c(F)cc3F)cc2N)cc1`, on Genome polyprotein, the IC50 amounted to 26.2 µM.
Still for that read-out and setting: with `COc1ccc(S(=O)(=O)n2nc(OC(=O)c3ccccc3OC)cc2N)cc1` the figure was above 100 µM.
On Genome polyprotein, `COc1ccc(S(=O)(=O)n2nc(C)cc2NC(=O)c2ccccc2)cc1` showed an IC50 of 9.2 µM. In series [1], the t1/2 was 1.25 h.
`COc1ccc(S(=O)(=O)n2nc(OC(=O)c3c(F)ccc(C)c3F)cc2N)cc1` had an IC50 at Genome polyprotein of 4.28 µM. Further, the t1/2 in series [1] was 2.5 h.
